Published values from different studies.
Each line is one published result; the experiments were not run side by side.
MTOR: Serine/threonine-protein kinase mTOR (MTOR, Homo sapiens, UniProt P42345)
HSP90B1: Endoplasmin (HSP90B1, Canis lupus familiaris, UniProt P41148)
TYK2 JH2: Non-receptor tyrosine-protein kinase TYK2, JH2 (TYK2, Homo sapiens, UniProt P29597)
SMARCA2 bromodomain: SWI/SNF-related matrix-associated actin-dependent regulator of chromatin subfamily A member 2, bromodomain (SMARCA2, Homo sapiens, UniProt P51531)
LYZ: Lysozyme C (LYZ, Gallus gallus, UniProt P00698)

| Structure (SMILES) | target | effect on | method | pH | setting | Kd [nM] |
| --- | --- | --- | --- | --- | --- | --- |
| Cc1cc2nc3c(=O)[nH]c(=O)nc-3n(C[C@H](O)[C@H](O)[C@H](O)COP(=O)(O)OP(=O)(O)OC[C@H]3O[C@@H](n4cnc5c(N)ncnc54)[C@H](O)[C@@H]3O)c2cc1C | DAZ-associated protein 1 (Homo sapiens, UniProt Q96EP5) | binding | – | – | lysate | 7 |
| N=c1ccc2c(-c3ccc(C(=O)NCCCCCCn4cc(CCCC(=O)Nc5nc6ccc(Cl)cc6c6nc(-c7ccco7)nn56)nn4)cc3C(=O)O)c3ccc(N)c(S(=O)(=O)O)c3oc-2c1S(=O)(=O)O | Adenosine receptor A3 (ADORA3, Homo sapiens, UniProt P0DMS8) | binding | flow cytometry | – | – | 5.15 |
| CCC(=O)N1CCC(C(=O)N(C)CC(=O)N2CCN(c3nc(-c4cnc(N)nc4C(F)F)nc(N4CCOCC4)n3)CC2)CC1 | MTOR | binding | competition with immobilised ligand | – | – | 54 |
| COC(=O)c1c(O)cc(O)c(Cl)c1CCC(=O)Nc1nccs1 | HSP90B1 | ligand displacement | FP | – | – | 1080 |
| COc1cc2c(Nc3ccc(NC(=O)c4ccccc4)cc3)ncnc2cc1OCCCN1CCOCC1 | Epidermal growth factor receptor (EGFR, Homo sapiens, UniProt P00533) | binding | – | – | – | > 10000 |
| c1cncc(-c2cccc(Nc3nccc(NC4CCCCC4)n3)c2)c1 | TYK2 JH2 | binding | competition with immobilised ligand | – | – | 740 |
| Cc1ncsc1-c1ccc(CNC(=O)[C@@H]2C[C@@H](O)CN2C(=O)[C@@H](NC(=O)C2(F)CC2)C(C)(C)C)c(OCCOc2ccc(CN3CCN(c4cc(-c5ccccc5O)nnc4N)CC3)cc2)c1 | SMARCA2 bromodomain | binding | SPR | – | – | 1800 |
| O=P(O)(O)O[C@H]1[C@H](O)[C@@H](OP(=O)(O)O)[C@H](OP(=O)(O)O)[C@@H](OP(=O)(O)O)[C@H]1O | PREX1 (Homo sapiens, UniProt Q8TCU6) | binding | ITC | – | – | 440 |
| CC(C)Nc1ccnc(Nc2cccc(-c3cccnc3)c2)n1 | TYK2 JH2 | binding | competition with immobilised ligand | – | – | 210 |
| COC(=O)c1c(O)cc(O)c(Cl)c1CCC(=O)Nc1nncs1 | HSP90B1 | ligand displacement | FP | – | – | 1540 |
| Cc1nc(NC(=O)N2CCC[C@H]2C(N)=O)sc1-c1ccnc(C(C)(C)C(F)(F)F)c1 | MTOR | binding | competition with immobilised ligand | – | – | 645 |
| COCCOCCc1c(C)c2cc(OC)c(O)c(C=O)c2oc1=O | Serine/threonine-protein kinase/endoribonuclease IRE1 (Mus musculus, UniProt Q9EQY0, N772Y) | binding | – | – | – | 840 |
| CCN(CC)CCCC(C)Nc1c2ccc(Cl)cc2nc2ccc(OC)cc12 (centres unmarked) | LYZ | binding | fluorescence | – | – | 4700 |
| Cc1ncsc1-c1ccc(CNC(=O)[C@@H]2C[C@@H](O)CN2C(=O)[C@@H](NC(=O)C2(F)CC2)C(C)(C)C)c(OCCOCCOCCN2CCN(c3cc(-c4ccccc4O)nnc3N)CC2)c1 | SMARCA2 bromodomain | binding | SPR | – | – | 4500 |
| CC(=O)N[C@H]1[C@H](O[C@H]2[C@H](O)[C@@H](NC(C)=O)C(O)O[C@@H]2CO)O[C@H](CO)[C@@H](O[C@@H]2O[C@H](CO)[C@@H](O)[C@H](O)[C@H]2NC(C)=O)[C@@H]1O (some centres unmarked) | LYZ | binding | – | pH 7.4 | – | 6200 |
| NCCS(=O)(=O)O | Cyclin-dependent kinase 6 (CDK6, Homo sapiens, UniProt Q00534) | binding | – | – | – | 143 |
| COC(=O)c1c(O)cc(O)c(Cl)c1CCC(=O)Nc1ccccn1 | HSP90B1 | ligand displacement | FP | – | – | 820 |
